Screens from PubChem BioAssay.
The list is not random: actives were taken first. Their share in the collection is about 5.5%.
HSV augment = increases HSV replication in cells | HSV replication augmentation in cells, fold increase | maximum fold increase | 220,000 tested, 0.005% active; in the data active = maximum fold increase above about 1.5; tested in PC3 cells
STAT1 act = activators of IFN-gamma induced STAT1 signaling | NIH 3T3 STAT1-luciferase reporter, luminescence; 100% = IFN-gamma alone, no compound | AID 932 | 200,000 tested, 2.6% active | activation (% of control), % at 5.5 µM;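 active = activation above the screen-wide mean activation plus 3 SD, cut at about 130% in these data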
KCC2 mod = modulators of human KCC2 chloride dependent transport; KCC2 cells, thallium flux FluoZin-2 fluorescence; 190,000 tested, 2.2% active; B-score of Tl+ flux slope (higher = more flux/activation; lower = inhibition) at 10 µM; Q9H2X9; AID 1456;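 active = thallium flux slope and its plate-corrected score both differing from the plate sample mean at a set confidence after two filtering rounds, in either direction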;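 note: slope of fluorescence scaled to starting intensity during 10 to 20 s after thallium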
Target sequence (Q9H2X9 whole entry, looked up): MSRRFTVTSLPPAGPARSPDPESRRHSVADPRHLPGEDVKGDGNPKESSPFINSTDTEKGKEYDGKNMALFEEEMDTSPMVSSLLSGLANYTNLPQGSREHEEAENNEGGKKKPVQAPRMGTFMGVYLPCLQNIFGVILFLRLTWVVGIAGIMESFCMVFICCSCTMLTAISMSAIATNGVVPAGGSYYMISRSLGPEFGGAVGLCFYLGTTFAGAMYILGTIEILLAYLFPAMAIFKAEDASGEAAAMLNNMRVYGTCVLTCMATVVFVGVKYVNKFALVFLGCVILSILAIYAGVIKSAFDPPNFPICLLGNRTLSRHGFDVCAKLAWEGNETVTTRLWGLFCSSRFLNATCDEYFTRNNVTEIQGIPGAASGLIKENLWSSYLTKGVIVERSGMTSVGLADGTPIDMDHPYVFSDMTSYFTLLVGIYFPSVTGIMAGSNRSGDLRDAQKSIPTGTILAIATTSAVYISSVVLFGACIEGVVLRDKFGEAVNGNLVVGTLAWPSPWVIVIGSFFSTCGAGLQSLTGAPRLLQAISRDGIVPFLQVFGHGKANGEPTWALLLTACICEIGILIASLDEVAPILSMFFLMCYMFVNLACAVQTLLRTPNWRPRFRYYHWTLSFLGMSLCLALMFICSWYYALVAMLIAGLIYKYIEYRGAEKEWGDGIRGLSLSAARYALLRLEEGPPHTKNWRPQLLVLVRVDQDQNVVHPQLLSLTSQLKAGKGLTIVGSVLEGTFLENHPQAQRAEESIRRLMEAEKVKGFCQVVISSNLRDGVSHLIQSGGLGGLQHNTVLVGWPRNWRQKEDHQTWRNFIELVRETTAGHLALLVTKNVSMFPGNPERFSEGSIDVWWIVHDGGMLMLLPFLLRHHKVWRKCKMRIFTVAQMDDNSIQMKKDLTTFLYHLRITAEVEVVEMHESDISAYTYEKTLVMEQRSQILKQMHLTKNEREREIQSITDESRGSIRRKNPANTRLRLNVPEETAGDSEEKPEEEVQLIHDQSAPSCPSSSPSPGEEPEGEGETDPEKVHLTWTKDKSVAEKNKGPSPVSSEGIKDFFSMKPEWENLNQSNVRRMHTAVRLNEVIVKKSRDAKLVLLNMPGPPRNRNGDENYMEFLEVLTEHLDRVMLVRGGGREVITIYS
STAT1 inh = inhibitors of IFN-gamma induced STAT1 signaling | AID 920 | inhibition, % at 5.5 µM | NIH 3T3 STAT1-luciferase reporter, luminescence | 200,000 tested, 0.35% active;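 active = inhibition above a set limit, the mean inhibition across all tested compounds plus 3 SD, cut at about 34% in these data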
STAT3 act = increases IL-6 driven STAT3 reporter signal. activation (% of control), % at 5.6 µM. U3A cells, IL-6 STAT3-luciferase reporter, luminescence; 100% = signal with IL-6 EC80 alone. 190,000 tested, 0.91% active;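 active = activation above the screen-wide mean of compound activation plus 3 SD, cut at about 130% in these data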
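System – human U3A cells carrying STAT3-luciferase construct · Probe or stimulus – Interleukin-6, 33 ng/mL · Schedule – compound 1 h, then IL-6 6 h at 37 °C · Signal – luminescence from STAT3-driven luciferase reporter · Evaluation – percent of IL-6-only median luminescence · Benchmarks – IL-6-only high control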
STAT3 inh-1 = STAT3 signaling inhibition; AID 862; U3A cells, IL-6 STAT3-luciferase reporter, luminescence; host cell line lacks STAT1; 190,000 tested, 0.89% active; inhibition, % at 5.5 µM;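 active = inhibition above the mean inhibition across all screened compounds plus 3 SD, cut at about 44% in these data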
STAT3 inh-2 = confirmation of STAT3 signaling inhibitors; 1,200 tested, 45% active; inhibition, % at 5.7 µM; AID 1265; U3A cells, IL-6 STAT3 luciferase reporter, luminescence; cell line lacks STAT1; shares compounds with STAT3 inh-1;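 active = inhibition above the hit cutoff computed for the primary STAT3 screen, cut at about 44% in these data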
NFkB inh 2 = counter-screen for STAT3 inhibitors: NF-kappaB inhibition; shares compounds with STAT3 inh-1; 1,200 tested, 36% active; inhibition, % at 5.7 µM; HEK293T NF-kB luciferase reporter, TNF-alpha induced; AID 1308;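 active = inhibition above the mean of solvent-only control wells plus 3 SD, cutoff set per campaign, cut at about 13% in these data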
STAT1 inh STAT3c = counter-screen for STAT3 inhibitors: STAT1 inhibition; shares compounds with STAT3 inh-1; NIH 3T3 STAT1-luciferase reporter, IFN-gamma induced, luminescence; 1,200 tested, 27% active; inhibition, % at 5.7 µM;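 active = inhibition above the mean plus 3 SD of solvent-only control wells, limit set per screening run, cut at about 16% in these data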
Numbers stand for hits.

Results for CCOC(=O)c1nn(-c2cccc(C)c2)c2nnc(Cc3ccc(C)cc3)c(=O)n12 ?
HSV augment: inactive; STAT1 act: inactive; KCC2 mod: inactive; STAT1 inh: inactive; STAT3 act: inactive; STAT3 inh-1: inactive

Results for CCCN(c1ccc(C(C)C)cc1)S(=O)(=O)c1c(C)noc1C ?
HSV augment: inactive; STAT1 act: inactive; KCC2 mod: inactive; STAT1 inh: inactive; STAT3 act: inactive; STAT3 inh-1: inactive

Results for Cc1cccc(C(=O)NC(=S)N2CCN(C)CC2)c1 ?
HSV augment: inactive; STAT1 act: inactive; KCC2 mod: inactive; STAT1 inh: inactive; STAT3 act: inactive; STAT3 inh-1: inactive

Results for Cc1ccc(/C=C/C(=O)NC2=NCCS2)cc1 ?
HSV augment: inactive; STAT1 act: 147; KCC2 mod: inactive; STAT1 inh: inactive; STAT3 act: inactive; STAT3 inh-1: 71; STAT3 inh-2: inactive; NFkB inh 2: inactive; STAT1 inh STAT3c: inactive

What do the screens show for `COC(=O)c1ccc(Cn2cnc3c(sc4nc(N5CCOCC5)c5c(c43)CCCC5)c2=O)o1`?
HSV augment: inactive; STAT1 act: inactive; KCC2 mod: inactive; STAT1 inh: inactive; STAT3 act: inactive; STAT3 inh-1: inactive

How did O=C(Nc1ccc(-c2cn3ccsc3n2)cc1)c1ccc(F)c(S(=O)(=O)N2CCOCC2)c1 do in these assays?
HSV augment: inactive; STAT1 act: inactive; KCC2 mod: inactive; STAT1 inh: inactive; STAT3 act: inactive; STAT3 inh-1: 45; STAT3 inh-2: inactive; NFkB inh 2: inactive; STAT1 inh STAT3c: inactive

What do the screens show for `Cc1ccc(OCc2nc(-c3cccs3)no2)c([N+](=O)[O-])c1`?
HSV augment: inactive; STAT1 act: inactive; KCC2 mod: inactive; STAT1 inh: inactive; STAT3 act: inactive; STAT3 inh-1: 50; STAT3 inh-2: inactive; NFkB inh 2: inactive; STAT1 inh STAT3c: inactive

How did O=S(=O)(c1ccc(N2CCCC2)cc1)C(F)(F)F do in these assays?
HSV augment: inactive; STAT1 act: inactive; KCC2 mod: inactive; STAT1 inh: inactive; STAT3 act: inactive; STAT3 inh-1: 44; STAT3 inh-2: inactive; NFkB inh 2: inactive; STAT1 inh STAT3c: inactive

How did Cc1cnc(NC(=O)c2nn(C)cc2[N+](=O)[O-])s1 do in these assays?
HSV augment: inactive; STAT1 act: inactive; KCC2 mod: inactive; STAT1 inh: inactive; STAT3 act: inactive; STAT3 inh-1: 58; STAT3 inh-2: inactive; NFkB inh 2: inactive; STAT1 inh STAT3c: inactive

How did O=C(Nc1ccccc1)Nc1ccc(C(=O)N2CCCC2)cc1 do in these assays?
HSV augment: inactive; STAT1 act: inactive; KCC2 mod: inactive; STAT1 inh: inactive; STAT3 act: inactive; STAT3 inh-1: 45; STAT3 inh-2: inactive; NFkB inh 2: inactive; STAT1 inh STAT3c: inactive

Results for Cc1ccc(-c2nc(NC(=O)c3nn(C)cc3[N+](=O)[O-])sc2C)cc1C ?
STAT1 act: inactive; KCC2 mod: inactive; STAT1 inh: inactive; STAT3 act: inactive; STAT3 inh-1: 49; STAT3 inh-2: inactive; NFkB inh 2: 17; STAT1 inh STAT3c: inactive

What do the screens show for `COc1cc(C2CC(=O)c3c([nH]c(C(=O)OCCOC(C)C)c3C)C2)cc(OC)c1OC` (stereo unspecified)?
HSV augment: inactive; STAT1 act: inactive; KCC2 mod: inactive; STAT1 inh: inactive; STAT3 act: inactive; STAT3 inh-1: 58.8; STAT3 inh-2: 45.6; NFkB inh 2: inactive; STAT1 inh STAT3c: 20.8

Results for Oc1oc(-c2cccc3ccccc23)nc1C=NCc1ccccc1 ?
HSV augment: inactive; STAT1 act: inactive; KCC2 mod: inactive; STAT1 inh: inactive; STAT3 act: inactive; STAT3 inh-1: inactive

Results for CCOC(=O)N1CCN(C(=O)CN(Cc2ccc(Cl)cc2)S(=O)(=O)c2ccc(C)cc2)CC1 ?
HSV augment: inactive; STAT1 act: inactive; KCC2 mod: inactive; STAT1 inh: inactive; STAT3 act: inactive; STAT3 inh-1: inactive

How did CCCCOc1ccc(C(=O)Nc2ccncc2)cc1 do in these assays?
HSV augment: inactive; STAT1 act: inactive; KCC2 mod: inactive; STAT1 inh: inactive; STAT3 act: inactive; STAT3 inh-1: 79; STAT3 inh-2: 79; NFkB inh 2: inactive; STAT1 inh STAT3c: inactive

How did Cn1c(=O)n(C)c2cc([N+](=O)[O-])c(N3CCN(C(=O)c4ccccc4Cl)CC3)cc21 do in these assays?
HSV augment: inactive; STAT1 act: inactive; STAT1 inh: inactive; STAT3 act: inactive; STAT3 inh-1: 63; STAT3 inh-2: inactive; NFkB inh 2: inactive; STAT1 inh STAT3c: inactive

How did COc1ccc(-c2cc(=O)c3cc(OC)ccc3o2)cc1 do in these assays?
HSV augment: inactive; STAT1 act: inactive; KCC2 mod: inactive; STAT1 inh: inactive; STAT3 act: inactive; STAT3 inh-1: 73; STAT3 inh-2: 53; NFkB inh 2: 31; STAT1 inh STAT3c: inactive

What do the screens show for `CCCOc1ccc(C(=O)Nc2ccc(N(C)C)cc2)cc1`?
HSV augment: inactive; STAT1 act: inactive; KCC2 mod: inactive; STAT1 inh: inactive; STAT3 act: inactive; STAT3 inh-1: 47; STAT3 inh-2: inactive; NFkB inh 2: inactive; STAT1 inh STAT3c: inactive

What do the screens show for `Cc1cc(C)c2sc(NNC(=O)C3COc4ccccc4O3)nc2c1` (stereo unspecified)?
STAT1 act: inactive; KCC2 mod: inactive; STAT1 inh: inactive; STAT3 act: inactive; STAT3 inh-1: inactive

What do the screens show for `O=C(Nc1ccc(Br)cc1)c1ccc(N2C(=O)C3CC=C(Cl)CC3C2=O)cc1` (stereo unspecified)?
HSV augment: inactive; STAT1 act: inactive; STAT1 inh: inactive; STAT3 act: inactive; STAT3 inh-1: 47; STAT3 inh-2: inactive; NFkB inh 2: inactive; STAT1 inh STAT3c: inactive

How did COc1ccc(C(=O)Nc2ccc3c(c2)OCCO3)cc1 do in these assays?
HSV augment: inactive; STAT1 act: inactive; KCC2 mod: inactive; STAT1 inh: inactive; STAT3 act: inactive; STAT3 inh-1: 66; STAT3 inh-2: inactive; NFkB inh 2: inactive; STAT1 inh STAT3c: inactive

How did CC(C)(C)c1ccc(C(=O)Nc2cccc3c(=O)[nH][nH]c(=O)c23)cc1 do in these assays?
STAT1 act: inactive; KCC2 mod: inactive; STAT1 inh: inactive; STAT3 act: inactive; STAT3 inh-1: 67.4; STAT3 inh-2: inactive; NFkB inh 2: inactive; STAT1 inh STAT3c: inactive

How did CCn1c(=O)n(CCOC)c(=O)c2c3c(sc21)CCCC3 do in these assays?
HSV augment: inactive; STAT1 act: inactive; KCC2 mod: inactive; STAT1 inh: inactive; STAT3 act: inactive; STAT3 inh-1: inactive

What do the screens show for `CCOC(=O)CNS(=O)(=O)c1ccc(C)cc1`?
HSV augment: inactive; STAT1 act: inactive; KCC2 mod: inactive; STAT1 inh: inactive; STAT3 act: inactive; STAT3 inh-1: inactive
